According to article PMC8798225 (Nature, 2021):
Substitutions are numbered along the chain they refer to. Names and notes keep the numbering of the source.

Experiments:
Ubr1 [1] = target: T1, Ubr1 (Saccharomyces cerevisiae, UniProt P19812); experiment: In vitro Ubr1-dependent ubiquitination assay; type: biochemical; conditions: n = 2
Outline: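 Multi-turnover reaction at 30 °C in 50 mM HEPES pH 7.5, 0.15 M NaCl, 10 mM MgCl2, 5 mM ATP. It contained 0.1 µM Uba1, 4 µM Ubc2, 0.25 µM Ubr1 (wild-type or mutant at the same level), 80 µM Ub and 5 µM substrate. Substrate was Degron or Ub-Degron labelled at an added C-terminal Cys with fluorescein-5-maleimide. Reactions were stopped in SDS sample buffer and resolved by SDS-PAGE with fluorescence imaging.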

Ubc2 = target: T2, Ubc2 (Saccharomyces cerevisiae, UniProt P06104); experiment: Accessibility of the catalytic cysteine; type: biochemical; conditions: fluorescein-5-maleimide, presence or absence of synthetic U2BR peptide; average fluorescence, n = 2
T2 sequence (P06104 1-172): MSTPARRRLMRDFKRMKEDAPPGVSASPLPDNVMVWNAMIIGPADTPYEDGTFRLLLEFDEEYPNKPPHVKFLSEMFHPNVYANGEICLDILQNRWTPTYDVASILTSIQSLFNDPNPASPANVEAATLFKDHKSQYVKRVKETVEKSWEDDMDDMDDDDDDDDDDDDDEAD

Ubr1 [2] = target: T1, Ubr1; experiment: Single-turnover pulse-chase Ub transfer, elongation step; type: biochemical; conditions: 0.5 μM Ubr1, 30 °C, 5 min, n = 2
[3] = target: T3, Ubc2 (Saccharomyces cerevisiae), wild type (Saccharomyces cerevisiae, UniProt P06104 3-152); experiment: ITC
T3 sequence: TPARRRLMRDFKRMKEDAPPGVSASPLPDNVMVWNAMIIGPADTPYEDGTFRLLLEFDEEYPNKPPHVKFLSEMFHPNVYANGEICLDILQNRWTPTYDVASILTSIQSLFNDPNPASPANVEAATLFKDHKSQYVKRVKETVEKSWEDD

T1 sequence (P19812 whole entry, one chain of several): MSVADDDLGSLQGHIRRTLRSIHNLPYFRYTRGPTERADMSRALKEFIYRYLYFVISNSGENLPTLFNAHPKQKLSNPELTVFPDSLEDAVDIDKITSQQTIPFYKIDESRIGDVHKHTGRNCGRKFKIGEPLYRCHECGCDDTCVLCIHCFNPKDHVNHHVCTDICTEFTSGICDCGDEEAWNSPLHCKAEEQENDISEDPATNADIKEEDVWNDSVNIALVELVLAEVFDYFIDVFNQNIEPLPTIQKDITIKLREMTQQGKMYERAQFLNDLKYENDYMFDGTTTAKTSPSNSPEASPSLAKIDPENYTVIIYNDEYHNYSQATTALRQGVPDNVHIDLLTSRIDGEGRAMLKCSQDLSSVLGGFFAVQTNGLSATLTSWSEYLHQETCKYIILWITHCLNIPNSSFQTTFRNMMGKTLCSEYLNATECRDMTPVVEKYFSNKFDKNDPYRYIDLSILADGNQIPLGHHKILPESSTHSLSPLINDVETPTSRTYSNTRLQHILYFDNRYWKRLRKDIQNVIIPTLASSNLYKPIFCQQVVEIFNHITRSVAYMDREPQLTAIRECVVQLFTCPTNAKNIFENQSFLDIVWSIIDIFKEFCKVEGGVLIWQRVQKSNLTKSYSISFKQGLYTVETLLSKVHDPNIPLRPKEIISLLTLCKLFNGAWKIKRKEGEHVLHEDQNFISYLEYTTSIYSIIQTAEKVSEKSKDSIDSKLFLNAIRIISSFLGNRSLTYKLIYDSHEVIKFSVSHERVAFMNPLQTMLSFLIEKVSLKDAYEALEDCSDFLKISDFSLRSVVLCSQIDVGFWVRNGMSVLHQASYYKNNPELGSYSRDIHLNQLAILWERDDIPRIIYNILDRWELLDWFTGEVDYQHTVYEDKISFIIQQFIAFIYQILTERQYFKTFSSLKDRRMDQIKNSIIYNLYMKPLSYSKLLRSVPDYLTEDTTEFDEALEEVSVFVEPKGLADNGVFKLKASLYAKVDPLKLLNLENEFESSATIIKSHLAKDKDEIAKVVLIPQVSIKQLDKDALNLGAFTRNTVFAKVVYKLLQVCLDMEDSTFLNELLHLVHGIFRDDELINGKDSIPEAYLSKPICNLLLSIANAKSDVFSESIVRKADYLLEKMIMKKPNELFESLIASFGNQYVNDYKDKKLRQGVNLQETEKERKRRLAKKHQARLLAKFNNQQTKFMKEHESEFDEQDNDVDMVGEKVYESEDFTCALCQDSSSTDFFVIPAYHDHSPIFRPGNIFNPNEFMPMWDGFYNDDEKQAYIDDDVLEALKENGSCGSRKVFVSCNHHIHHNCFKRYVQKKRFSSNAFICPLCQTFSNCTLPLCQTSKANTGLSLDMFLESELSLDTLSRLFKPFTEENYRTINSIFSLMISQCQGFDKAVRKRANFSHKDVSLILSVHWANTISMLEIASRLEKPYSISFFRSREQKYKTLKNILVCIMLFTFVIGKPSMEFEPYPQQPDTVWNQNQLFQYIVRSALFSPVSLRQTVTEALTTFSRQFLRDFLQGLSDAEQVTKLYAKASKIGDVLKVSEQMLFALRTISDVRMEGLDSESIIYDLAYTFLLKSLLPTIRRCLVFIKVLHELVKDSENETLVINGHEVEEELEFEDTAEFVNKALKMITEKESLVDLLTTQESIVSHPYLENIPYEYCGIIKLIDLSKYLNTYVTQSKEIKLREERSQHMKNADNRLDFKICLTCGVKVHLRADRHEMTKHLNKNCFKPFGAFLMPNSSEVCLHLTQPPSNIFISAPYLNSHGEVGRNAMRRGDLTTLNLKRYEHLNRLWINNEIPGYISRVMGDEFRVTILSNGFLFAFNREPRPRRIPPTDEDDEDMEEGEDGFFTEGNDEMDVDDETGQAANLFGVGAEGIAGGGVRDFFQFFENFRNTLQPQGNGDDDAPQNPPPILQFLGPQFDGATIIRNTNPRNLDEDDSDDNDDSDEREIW

Molecule: U2BR peptide: free U2BR peptide (Ubr1 1165-1200), Ubc2 binding region (KERKRRLAKKHQARLLAKFNNQQTKFMKEHESEFDE; UniProt P19812 1165-1200, looked up, fragment)
- inhibition of polyubiquitination by free U2BR peptide (Ubr1 [1]; increasing concentrations of synthetic U2BR peptide): inhibited polyubiquitination in a dose-dependent manner
- accessibility of the catalytic cysteine (C88) of Ubc2 (Ubc2): decreased

Molecule: UBLM mutant: Ubr1 Ub binding loop mutant H678A/V679A/L680A/H681A
- monoubiquitinated product (Ubr1 [1]; Hs-Type-1 Degron and Type-2 Degron as substrates): accumulation of monoubiquitinated product
- Ub transfer to Degron versus Ub-Degron (Ubr1 [1]; UBLM mutant of Ubr1): transferred more Ub to Degron than to Ub-Degron
- polyubiquitination of Degron and Ub-Degron (effect of mutation) (Ubr1 [1]; fluorescent Degron and Ub-Degron, 30 °C, pH 7.5): substantially reduced
- transfer of fluorescent Ub from Ubc2 to Ub-Degron (Ubr1 [2]): failed to transfer fluorescent Ub from Ubc2 to Ub-Degron

Molecule: KERKRRLAKKHQARLLAKFNNQQTKFMKEHESEFDE (peptide, UniProt P19812 1165-1200, looked up) [U2BR peptide (Ubr1 1165-1200)]
- Kd [3]: 143 ± 45 nM

B1: N65A: N65A mutation of Ubc2 (protein, UniProt P06104 1-172, looked up, variant N65A)
Ubiquitin-conjugating enzyme …: T2 sequence (P06104 1-172) with N65A
- amount of polyubiquitinated Degron (Ubr1 [1]; Ubc2 N65A mutation): increased the amount of polyubiquitinated Degron

B2: Ubc2 (C88S): catalytically inactive Ubc2 (protein)
chain: T3 sequence with C86S
modifications: left off: His tag, N-terminal, state not stated
- inhibitory effect of pre-mixed inactive Ubc2 on ubiquitination (Ubr1 [1]; increasing doses up to 12.5 μM pre-mixed with Ubr1 and Degron, then wild-type Ubc2 at 4 μM): Minimal inhibitory effects
